From ChEMBL document CHEMBL1833943, “Synthesis and structure-activity relationships of varied ether linker analogues of the antitubercular drug (6S)-2-nitro-6-{[4-(trifluoromethoxy)benzyl]oxy}-6,7-dihydro-5h-imidazo[2,1-b][1,3]oxazine (PA-824)” (J Med Chem, 2011)
Converted amounts (≈) assume the structure as drawn.

Experiments:
[1] = tested on: Mycobacterium tuberculosis; assay: Antituberculosis activity against Mycobacterium tuberculosis H37Rv under aerobic conditions by microplate alamar blue assay; format: functional
[2] = tested on: Mycobacterium tuberculosis; assay: Antituberculosis activity against Mycobacterium tuberculosis H37Rv under anaerobic conditions by fluorescence based low-oxygen-recovery assay; format: functional
[3] = Aqueous solubility of the compound in water at pH 7 by HPLC analysis; format: physicochemical
In short: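 Solubility measured in water at pH 7 and 20 °C, quantified by HPLC.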

[4] = Metabolic stability in human liver microsomes at 1 uM measured as compound remaining after 1 hr by LC/MS/MS analysis; format: ADME, Microsome; settings: read-out: Stability
[5] = Metabolic stability in CD1 mouse liver microsomes at 1 uM measured as compound remaining after 1 hr by LC/MS/MS analysis; format: ADME, Microsome; settings: read-out: Stability
[6] = tested on: Mycobacterium tuberculosis; assay: Antituberculosis activity against Mycobacterium tuberculosis H37Rv infected in BALB/c mouse acute infection model assessed as fold reduction in bacterial CFU in lungs at 100 mg/kg, po administered for 5 days a week for 3 weeks beginning on day 11 postinfection relative to PA-824; format: functional
In short: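 Mice with acute M. tb infection dosed orally at 100 mg/kg daily, 5 days each week, standard 3 week assay. Lung CFUs counted. Value is the fold CFU decrease for the compound divided by the fold CFU decrease for the internal reference standard run in the same experiment.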

[7] = Stability of the compound in antimycobacterial activity assay condition assessed as parent compound level; format: ADME

| SMILES | MIC [1] | MIC [2] | solubility [3] | remaining at 1 h, 1 µM [4] | remaining at 1 h, 1 µM [5] | fold change (FC) [6] | Stability [7] |
| --- | --- | --- | --- | --- | --- | --- | --- |
| O=[N+]([O-])c1cn2c(n1)OC[C@@H](Oc1ccc(C(F)(F)F)cn1)C2 | 2.9 µM (≈ 0.958 µg/mL) | 16 µM (≈ 5.28 µg/mL) |  |  |  |  |  |
| O=[N+]([O-])c1cn2c(n1)OC[C@@H](OCc1ccc(OCc3ccccc3)cc1)C2 | 0.025 µM (≈ 0.00953 µg/mL) | 1.3 µM (≈ 0.496 µg/mL) | 0.76 µg/mL (≈ 1.99 µM) | 59% | 44% |  |  |
| O=[N+]([O-])c1cn2c(n1)OC[C@@H](OCc1ccc(C(F)(F)F)cn1)C2 | 1.5 µM (≈ 0.516 µg/mL) | 22 µM (≈ 7.57 µg/mL) | 188 µg/mL (≈ 546 µM) |  |  |  |  |
| O=[N+]([O-])c1cn2c(n1)OC[C@@H](OCc1ccc(C(F)(F)F)nc1)C2 | 3 µM (≈ 1.03 µg/mL) | 50 µM (≈ 17.2 µg/mL) | 68 µg/mL (≈ 198 µM) |  |  |  |  |
| O=[N+]([O-])c1cn2c(n1)OC[C@@H](OCCCc1ccc(OC(F)(F)F)cc1)C2 | 0.22 µM (≈ 0.0852 µg/mL) | 3.2 µM (≈ 1.24 µg/mL) | 11 µg/mL (≈ 28.4 µM) |  |  |  |  |
| O=[N+]([O-])c1cn2c(n1)OC[C@@H](OCCCc1ccc(OCc3ccccc3)cc1)C2 | 0.5 µM (≈ 0.205 µg/mL) | 3.7 µM (≈ 1.51 µg/mL) | 3.8 µg/mL (≈ 9.28 µM) |  |  |  |  |
| O=[N+]([O-])c1cn2c(n1)OC[C@@H](OCCCc1ccc(C(F)(F)F)nc1)C2 | 0.51 µM (≈ 0.19 µg/mL) | 12 µM (≈ 4.47 µg/mL) | 168 µg/mL (≈ 451 µM) |  |  |  |  |
| O=[N+]([O-])c1cn2c(n1)OC[C@@H](OCCOc1ccc(OC(F)(F)F)cc1)C2 | 0.04 µM (≈ 0.0156 µg/mL) | 5.1 µM (≈ 1.99 µg/mL) | 50 µg/mL (≈ 128 µM) | 85% | 66% | 1.3 |  |
| O=[N+]([O-])c1cn2c(n1)OC[C@@H](OCCOc1ccc(OCc3ccccc3)cc1)C2 | 0.085 µM (≈ 0.035 µg/mL) | 5.5 µM (≈ 2.26 µg/mL) | 1.7 µg/mL (≈ 4.13 µM) |  |  |  |  |
| O=[N+]([O-])c1cn2c(n1)OC[C@@H](OCCOc1ccc(C(F)(F)F)cn1)C2 | 0.38 µM (≈ 0.142 µg/mL) | 26 µM (≈ 9.73 µg/mL) | 42 µg/mL (≈ 112 µM) |  |  |  |  |
| O=[N+]([O-])c1cn2c(n1)OC[C@@H](OCCOc1ccc(C(F)(F)F)nc1)C2 | 0.79 µM (≈ 0.296 µg/mL) | 59 µM (≈ 22.1 µg/mL) | 58 µg/mL (≈ 155 µM) |  |  |  |  |
| O=[N+]([O-])c1cn2c(n1)OC[C@@H](OC/C=C/c1ccc(OC(F)(F)F)cc1)C2 | 0.05 µM (≈ 0.0193 µg/mL) | 4.3 µM (≈ 1.66 µg/mL) | 1.5 µg/mL (≈ 3.89 µM) | 99% | 71% |  |  |
| O=[N+]([O-])c1cn2c(n1)OC[C@@H](OC/C=C/c1ccc(OCc3ccccc3)cc1)C2 | 0.16 µM (≈ 0.0652 µg/mL) | 1.3 µM (≈ 0.53 µg/mL) | 0.06 µg/mL (≈ 0.147 µM) |  |  |  | < 50% |
| O=[N+]([O-])c1cn2c(n1)OC[C@@H](OC/C=C/c1ccc(C(F)(F)F)cn1)C2 | 0.043 µM (≈ 0.0159 µg/mL) | 3.8 µM (≈ 1.41 µg/mL) | 29 µg/mL (≈ 78.3 µM) |  |  |  |  |
| O=[N+]([O-])c1cn2c(n1)OC[C@@H](OC/C=C/c1ccc(C(F)(F)F)nc1)C2 | 0.15 µM (≈ 0.0555 µg/mL) | 21 µM (≈ 7.78 µg/mL) | 45 µg/mL (≈ 122 µM) |  |  |  |  |
| O=[N+]([O-])c1cn2c(n1)OC[C@@H](OCC#Cc1ccc(OC(F)(F)F)cc1)C2 | 0.12 µM (≈ 0.046 µg/mL) | 3.4 µM (≈ 1.3 µg/mL) | 0.77 µg/mL (≈ 2.01 µM) |  |  |  | < 50% |
| O=[N+]([O-])c1cn2c(n1)OC[C@@H](OCC#Cc1ccc(OCc3ccccc3)cc1)C2 | 0.09 µM (≈ 0.0365 µg/mL) | 3.5 µM (≈ 1.42 µg/mL) | 0.43 µg/mL (≈ 1.06 µM) |  |  |  | < 50% |
| O=[N+]([O-])c1cn2c(n1)OC[C@@H](OCC#Cc1ccc(C(F)(F)F)cn1)C2 | 0.12 µM (≈ 0.0442 µg/mL) | 3.3 µM (≈ 1.22 µg/mL) | 8.4 µg/mL (≈ 22.8 µM) |  |  |  |  |
| O=[N+]([O-])c1cn2c(n1)OC[C@@H](OCC#Cc1ccc(C(F)(F)F)nc1)C2 | 0.18 µM (≈ 0.0663 µg/mL) | 8.9 µM (≈ 3.28 µg/mL) | 11 µg/mL (≈ 29.9 µM) |  |  |  |  |
| O=[N+]([O-])c1cn2c(n1)OC[C@@H](OCCCC#Cc1ccc(C(F)(F)F)cn1)C2 | 0.19 µM (≈ 0.0753 µg/mL) | 3.5 µM (≈ 1.39 µg/mL) | 28 µg/mL (≈ 70.6 µM) |  |  |  |  |

| SMILES | MIC [1] | MIC [2] | solubility [3] | remaining at 1 h, 1 µM [4] | remaining at 1 h, 1 µM [5] | fold change (FC) [6] | Stability [7] |
| --- | --- | --- | --- | --- | --- | --- | --- |
| O=[N+]([O-])c1cn2c(n1)OC[C@@H](OCCCc1ccc(-c3ccc(C(F)(F)F)cc3)cc1)C2 | 0.043 µM (≈ 0.0192 µg/mL) | > 128 µM |  | 73% | 81% | 0.05 |  |
| O=[N+]([O-])c1cn2c(n1)OC[C@@H](OCCOc1ccc(-c3ccc(OC(F)(F)F)cc3)cc1)C2 | 0.055 µM (≈ 0.0256 µg/mL) | 1.6 µM (≈ 0.745 µg/mL) | 0.68 µg/mL (≈ 1.46 µM) | 90% | 70% | 1.4 |  |
| O=[N+]([O-])c1cn2c(n1)OC[C@@H](OCCOc1ncc(-c3ccc(OC(F)(F)F)cc3)cn1)C2 | 0.13 µM (≈ 0.0608 µg/mL) | 2.1 µM (≈ 0.981 µg/mL) | 21 µg/mL (≈ 44.9 µM) |  |  |  |  |
| O=[N+]([O-])c1cn2c(n1)OC[C@@H](OC/C=C/c1ccc(-c3ccc(OC(F)(F)F)cc3)cc1)C2 |  | > 128 µM | 0.5 µg/mL (≈ 1.08 µM) | 100% | 95% | 2 |  |
| O=[N+]([O-])c1cn2c(n1)OC[C@@H](OCC#Cc1ccc(-c3ccc(C(F)(F)F)nc3)cc1)C2 | 0.15 µM (≈ 0.0667 µg/mL) | 1.2 µM (≈ 0.533 µg/mL) |  | 82% | 90% | 0.01 |  |
| O=[N+]([O-])c1cn2c(n1)OC[C@@H](OCC#Cc1ccc(-c3ccc(OC(F)(F)F)cc3)cn1)C2 | 0.025 µM (≈ 0.0115 µg/mL) | 0.35 µM (≈ 0.161 µg/mL) | 0.05 µg/mL (≈ 0.109 µM) | 89% | 86% | 0.91 |  |
| O=[N+]([O-])c1cn2c(n1)OC[C@@H](OCCCC#Cc1ccc(-c3ccc(OC(F)(F)F)cc3)cc1)C2 | 0.055 µM (≈ 0.0268 µg/mL) | > 128 µM |  |  |  |  | Unstable |
| O=[N+]([O-])c1cn2c(n1)OC[C@@H](Oc1ccc(-c3ccc(OC(F)(F)F)cc3)cn1)C2 | 0.39 µM (≈ 0.165 µg/mL) | 12 µM (≈ 5.07 µg/mL) | 0.24 µg/mL (≈ 0.568 µM) | 96% | 93% | 0.17 |  |
| O=[N+]([O-])c1cn2c(n1)OC[C@@H](Oc1ccc(-c3ccc(OC(F)(F)F)cc3)nc1)C2 | 0.14 µM (≈ 0.0591 µg/mL) | 1.5 µM (≈ 0.633 µg/mL) | 0.27 µg/mL (≈ 0.639 µM) |  |  |  |  |
| O=[N+]([O-])c1cn2c(n1)OC[C@@H](Oc1ncc(-c3ccc(OC(F)(F)F)cc3)cn1)C2 | 0.22 µM (≈ 0.0931 µg/mL) | 5.2 µM (≈ 2.2 µg/mL) | 1.7 µg/mL (≈ 4.02 µM) | 88% | 95% |  |  |
| O=[N+]([O-])c1cn2c(n1)OC[C@@H](OCCCC#Cc1ccc(C(F)(F)F)nc1)C2 | 0.12 µM (≈ 0.0476 µg/mL) | 9.2 µM (≈ 3.65 µg/mL) | 16 µg/mL (≈ 40.4 µM) |  |  |  |  |
| O=[N+]([O-])c1cn2c(n1)OC[C@@H](Oc1cccc(-c3ccc(OC(F)(F)F)cc3)n1)C2 | 0.24 µM (≈ 0.101 µg/mL) | 3.3 µM (≈ 1.39 µg/mL) | 0.12 µg/mL (≈ 0.284 µM) |  |  |  |  |
| O=[N+]([O-])c1cn2c(n1)OC[C@@H](Oc1cccc(-c3ccc(F)cc3)n1)C2 | 3.2 µM (≈ 1.14 µg/mL) | 27 µM (≈ 9.62 µg/mL) |  |  |  |  |  |
| O=[N+]([O-])c1cn2c(n1)OC[C@@H](Oc1cccc(-c3ccc(C(F)(F)F)nc3)n1)C2 | 5.7 µM (≈ 2.32 µg/mL) | > 128 µM |  |  |  |  |  |
| O=[N+]([O-])c1cn2c(n1)OC[C@@H](Oc1ccnc(-c3ccc(OC(F)(F)F)cc3)c1)C2 | 0.3 µM (≈ 0.127 µg/mL) | 2.6 µM (≈ 1.1 µg/mL) | 0.53 µg/mL (≈ 1.25 µM) |  |  |  |  |
| O=[N+]([O-])c1cn2c(n1)OC[C@@H](Oc1ccnc(-c3ccc(C(F)(F)F)nc3)c1)C2 | 14 µM (≈ 5.7 µg/mL) | > 128 µM |  |  |  |  |  |
| O=[N+]([O-])c1cn2c(n1)OC[C@@H](Oc1cc(-c3ccc(OC(F)(F)F)cc3)ccn1)C2 | 5.1 µM (≈ 2.15 µg/mL) | 87 µM (≈ 36.7 µg/mL) | 0.13 µg/mL (≈ 0.308 µM) |  |  |  | < 50% |
| O=[N+]([O-])c1cn2c(n1)OC[C@@H](Oc1cc(-c3ccc(F)cc3)ccn1)C2 | 5.2 µM (≈ 1.85 µg/mL) | 28 µM (≈ 9.98 µg/mL) |  |  |  |  |  |
| O=[N+]([O-])c1cn2c(n1)OC[C@@H](Oc1cc(-c3ccc(OC(F)(F)F)cc3)ncn1)C2 | 2.1 µM (≈ 0.889 µg/mL) |  | 0.88 µg/mL (≈ 2.08 µM) |  |  |  | < 50% |
| CC(O[C@@H]1COc2nc([N+](=O)[O-])cn2C1)c1ccc(OC(F)(F)F)cc1 (mixture of isomers) | 0.6 µM | 7.7 µM |  | 73% | 75% |  |  |
